≈ marks a conversion by molar mass, not a printed value.
tested on: Staphylococcus aureus; experiment: Antibacterial activity against methicillin-resistant Staphylococcus aureus after 18 hrs by agar microdilution method; type: functional
How it was run: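 Agar microdilution; compounds in DMSO, serial 2-fold dilutions mixed 1:100 into melted Mueller-Hinton agar, final 128 to 0.03 µg/mL. Clinical MRSA isolate (Songklanakarin Hospital) inoculum spotted on agar wells, incubated 35 °C for 18 h. MIC taken as lowest concentration inhibiting visible growth. Vancomycin positive control; DMSO-agar growth control.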

Going from `CO[C@H]1[C@@H]2C(=O)c3c(O)c(CC=C(C)C)c4c(c3O[C@]23[C@@H]2C[C@@]1(OC)C(=O)[C@@]3(C/C=C(\C)C=O)OC2(C)C)C(C)(C)[C@@H](C)O4` [SCORTECHINONE T] to `CO[C@H]1[C@@H]2C(=O)c3c(O)c(CC=C(C)C)c4c(c3O[C@]23[C@@H]2C[C@@]1(OC)C(=O)[C@@]3(C/C=C(/C)C(=O)O)OC2(C)C)C(C)(C)[C@@H](C)O4` [SCORTECHINONE I], the MIC falls from over 105 µM to 12.8 µM (≈ 8 µg/mL).

Compared with `CO[C@]12C=C3C(=O)c4c(O)c(CC=C(C)C)c5c(c4O[C@]34[C@H](C1)C(C)(C)O[C@]4(C/C=C(/C)C(=O)O)C2=O)C(C)(C)[C@H](C)O5` [SCORTECHINONE B], `C=C(C)C(O)Cc1c(O)c2c(c3c1O[C@H](C)C3(C)C)O[C@@]13C(=C[C@@]4(OC)C[C@@H]1C(C)(C)O[C@]3(C/C=C(/C)C(=O)O)C4=O)C2=O` (stereo partly specified) [SCORTECHINONE R] is higher in MIC: 3.38 µM (≈ 2 µg/mL) for the first, over 210 µM for the second.

First: COc1cc2c(=O)c3c(O)c(CC=C(C)C)c4c(c3oc2c2c1[C@@](C/C=C(\C)C(=O)O)(C(=O)O)OC2(C)C)C(C)(C)[C@@H](C)O4 [SCORTECHINONE V]
Second: COc1cc2c(=O)c3c(O)c4c(c(CC=C(C)C)c3oc2c2c1[C@@](C/C=C(\C)C(=O)O)(C(=O)O)OC2(C)C)OC(C)C4(C)C (stereo partly specified) [SCORTECHINONE W]
The MIC of the first is 2-fold higher: 106 µM (≈ 64.3 µg/mL) for the first, 52.8 µM (≈ 32 µg/mL) for the second.

`COC1Cc2c(oc3c(CC=C(C)C)c4c(c(O)c3c2=O)C(C)(C)C(C)O4)C2=C1[C@@](C/C=C(\C)C(=O)O)(C(=O)O)OC2(C)C` (stereo partly specified) [SCORTECHINONE X] and `CO[C@]12C=C3C(=O)c4c(O)c(CC=C(C)C)c5c(c4O[C@]34[C@H](C1)[C@](C)(CO)O[C@]4(CC=C(C)C)C2=O)C(C)(C)[C@@H](C)O5` cannot be ordered by MIC: over 210 µM for the first, over 221 µM for the second.

Compared with `C=C(C)C(O)Cc1c(O)c2c(c3c1O[C@H](C)C3(C)C)O[C@@]13[C@@H]4C[C@@](OC)(C(=O)[C@@]1(C/C=C(/C)C(=O)O)OC4(C)C)[C@@H](OC)[C@@H]3C2=O` (stereo partly specified) [SCORTECHINONE S], `CC(C)=CCc1c2c(c3oc4c(C(C)(C)O)cc(O)cc4c(=O)c3c1O)C(C)(C)[C@@H](C)O2` [SCORTECHINONE U] is higher in MIC: 100 µM (≈ 64.1 µg/mL) for the first, over 292 µM for the second.

For `CN[C@H](CC(C)C)C(=O)N[C@H]1C(=O)N[C@@H](CC(N)=O)C(=O)N[C@H]2C(=O)N[C@H]3C(=O)N[C@H](C(=O)N[C@H](C(=O)O)c4cc(O)cc(O)c4-c4cc3ccc4O)[C@H](O)c3ccc(c(Cl)c3)Oc3cc2cc(c3O[C@@H]2O[C@H](CO)[C@@H](O)[C@H](O)[C@H]2O[C@H]2C[C@](C)(N)[C@H](O)[C@H](C)O2)Oc2ccc(cc2Cl)[C@H]1O` [VANCOMYCIN], the MIC was 1.38 µM (≈ 2 µg/mL).

Reference: ChEMBL document CHEMBL1158803, “Xanthone and sesquiterpene derivatives from the fruits of Garcinia scortechinii” (2005)
